Calls of active or inactive are those of the source. The calls are words filed in the database; no cut-off is given here.
How the values were obtained:
DU-145 [1] = assay: Cytotoxicity against human DU145 cells at 2.5 to 80 uM after 24 hrs by cell counting kit analysis; format: functional, cell-based
How it was run: (§1)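 DU145 cells cultured at 37 °C in humidified 5% CO2 with serum and penicillin/streptomycin. Cells treated with a range of compound concentrations for 24 h, then viability read with Cell Counting Kit-8 per the manufacturer. Viability expressed relative to an untreated group. Paclitaxel (0.1 μM) served as positive control.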

DU-145 [2] = assay: Antiinvasive activity against human DU145 cells at 0.2 uM after 24 hrs by cell invasion assay; format: functional, cell-based
How it was run: (§2)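 DU145 prostate cancer cells grown at 37 °C, humidified 5% CO2, in medium with serum, 100 units/mL penicillin and 100 μg/mL streptomycin. Cells exposed to compound for 24 h, then in vitro invasiveness measured with a commercial cell invasion assay kit per the maker's protocol. Inhibition expressed relative to an untreated group.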

DU-145 [3] = assay: Cytotoxicity against human DU145 cells at 0.25 to 8 uM after 24 hrs by cell counting kit analysis; format: functional, cell-based; how it was run: as §1
DU-145 [4] = assay: Antiinvasive activity against human DU145 cells at 15 to 60 uM after 24 hrs by cell invasion assay; format: functional, cell-based; how it was run: as §2
DU-145 [5] = assay: Inhibition of human DU145 cells invasion at 60 uM after 24 hrs by cell invasion assay; format: functional; details: DU-145, 24 h; how it was run: as §2
DU-145 [6] = assay: Decrease in MMP9 mRNA level in human DU145 cell by RT-PCR analysis; format: functional, cell-based
How it was run: (§3)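 DU145 cells were exposed to compounds for 18 h. Total RNA was isolated by spin column and reverse-transcribed to cDNA. PCR used 100 ng cDNA aliquots: 94 °C for 5 min, then 32 cycles of 94 °C for 30 s, 58 °C for 30 s and 72 °C for 1 min. Products were assessed for MMP-2 and MMP-9 transcript levels.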

DU-145 [7] = assay: Decrease in MMP2 mRNA level in human DU145 cell by RT-PCR analysis; format: functional, cell-based; how it was run: as §3
DU-145 [8] = assay: Antiinvasive activity against human DU145 cells after 24 hrs by cell invasion assay; format: functional, cell-based
How it was run: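 DU145 cells grown with serum, 100 units/mL penicillin and 100 μg/mL streptomycin at 37 °C in humidified 5% CO2. Cells were exposed to test compounds at the indicated concentrations for 24 h. In vitro invasiveness was then measured with a commercial cell invasion kit per the manufacturer's protocol and expressed as inhibition relative to an untreated group.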

DU-145 [9] = assay: Cytotoxicity against human DU145 cells at 0.1 uM after 24 hrs by cell counting kit analysis; format: functional
How it was run: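 DU145 cells were cultured in serum-supplemented medium with penicillin/streptomycin at 37 °C in 5% CO2. They were exposed to a range of compound concentrations for 24 h. Viability was read with the CCK-8 kit per the manufacturer's instructions and expressed as a percentage of an untreated group. Paclitaxel at 0.1 μM served as the positive control.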

Row | SMILES | Activity (DU-145 [1]) | Activity (DU-145 [2]) | Activity (DU-145 [3]) | inhibition at 60 µM (DU-145 [5]) [%] | also measured
1 | CN1C(=O)[C@@]23Cc4ccc([N+](=O)[O-])cc4N2C(=O)[C@@]1(CO)SS3 | Active | inactive | Active |  | 
2 | CN1C(=O)[C@]23CC4=CC=C[C@H](O)[C@H]4N2C(=O)[C@@]1(CO)SS3 | Active | inactive | Active |  | 
3 | CS[C@]1(CO)C(=O)N2[C@H]3C(=CC=C[C@@H]3O)C[C@@]2(SC)C(=O)N1C [BIS(DETHIO)BIS(METHYLTHIO)GLIOTOXIN] | inactive |  |  | 22 | Activity (DU-145 [4]): inactive
4 | CS[C@@]1(CO)C(=O)N2c3cc([N+](=O)[O-])ccc3C[C@]2(SC)C(=O)N1C [GLIONITRIN B] | inactive |  |  | 46 | Activity (DU-145 [6]): Dose-dependent effect; Activity (DU-145 [7]): Dose-dependent effect; Activity (DU-145 [8]): Dose-dependent effect
5 | CC(=O)O[C@H]1C(=O)[C@@]2(C)[C@H]([C@H](OC(=O)c3ccccc3)[C@]3(O)C[C@H](OC(=O)[C@H](O)[C@@H](NC(=O)c4ccccc4)c4ccccc4)C(C)=C1C3(C)C)[C@]1(OC(C)=O)CO[C@@H]1C[C@@H]2O [PACLITAXEL] |  |  |  |  | Activity (DU-145 [9]): 18.9%
